What is called GI50 is the concentration giving 50% growth inhibition. Higher therefore signals lower sensitivity of the cells. As a reminder, the LC50 is the concentration that kills 50% of the test population. Lower therefore signals greater toxicity. One may read the TGI as the concentration at which net growth stops. Higher therefore signals less potent growth arrest.

The values below come from ChEMBL document CHEMBL4715736, “Identification of anticancer agents based on the thieno[2,3-b]pyridine and 1H-pyrazole molecular scaffolds” (2016).

Holding throughout (format): functional
The subject of test [1] is SK-MEL-28. Briefly: Growth inhibition of human SK-MEL-28 cells assessed as cell growth at 0.1 uM incubated for 48 hrs by sulforhodamine B assay relative to control. The settings on record: read-out: Activity. (In SRB staining, fixed cells bind dye roughly in proportion to their protein.)
The test system of test [2] is BT-549. Briefly: Growth inhibition of human BT-549 cells assessed as cell growth at 100 uM incubated for 48 hrs by sulforhodamine B assay relative to control. The settings on record: read-out: Activity.
For test [3], the system named is EKVX. Nature of the test: Growth inhibition of human EKVX cells assessed as cell growth at 10 uM incubated for 48 hrs by sulforhodamine B assay relative to control. The settings on record: read-out: Activity.
Test [4] concerns HL-60(TB). Briefly: Growth inhibition of human HL-60(TB) cells assessed as cell growth at 0.01 uM incubated for 48 hrs by sulforhodamine B assay relative to control. The settings on record: read-out: Activity. Summed up:
(§1)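 Screened by the NCI Developmental Therapeutics Program on its panel of 60 human tumour cell lines. Compounds were first tested at a single 10 µM dose, and compounds active there went to dose-response curves. Growth is expressed relative to untreated control (100%). GI50 (50% of maximal proliferation inhibition) and TGI (total growth inhibition) were derived from the dose-response data.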

Test [5] has as its system HL-60(TB). Briefly: Growth inhibition of human HL-60(TB) cells assessed as cell growth at 0.1 uM incubated for 48 hrs by sulforhodamine B assay relative to control. The settings on record: read-out: Activity. Summed up: as §1
Test [6] relates to HL-60(TB). Nature of the test: Growth inhibition of human HL-60(TB) cells assessed as cell growth at 1 uM incubated for 48 hrs by sulforhodamine B assay relative to control. The settings on record: read-out: Activity. Put shortly:
as §1

Test [7] relates to HL-60(TB). Nature of the test: Growth inhibition of human HL-60(TB) cells assessed as cell growth at 100 uM incubated for 48 hrs by sulforhodamine B assay relative to control. The note with it: read-out: Activity. Summed up:
as §1

The test system of test [8] is HL-60(TB). Briefly: Growth inhibition of human HL-60(TB) cells incubated for 48 hrs by sulforhodamine B assay. Put shortly:
as §1

The subject of test [9] is EKVX. Nature of the test: Growth inhibition of human EKVX cells assessed as cell growth at 0.01 uM incubated for 48 hrs by sulforhodamine B assay relative to control. The settings on record: read-out: Activity.
Test [10] relates to EKVX. Nature of the test: Growth inhibition of human EKVX cells assessed as cell growth at 0.1 uM incubated for 48 hrs by sulforhodamine B assay relative to control. The note with it: read-out: Activity.
Test [11] has as its system EKVX. Briefly: Growth inhibition of human EKVX cells assessed as cell growth at 1 uM incubated for 48 hrs by sulforhodamine B assay relative to control. The settings on record: read-out: Activity.
In test [12] the test system is EKVX. Nature of the test: Growth inhibition of human EKVX cells assessed as cell growth at 100 uM incubated for 48 hrs by sulforhodamine B assay relative to control. The note with it: read-out: Activity.
For test [13], the system named is EKVX. Briefly: Growth inhibition of human EKVX cells incubated for 48 hrs by sulforhodamine B assay.

As to `COc1cccc(NC(=O)c2sc3nc4c(cc3c2N)CN(Cc2ccccc2)CC4)c1`, the growth at 0.1 µM in test [1] stood at 99%. Also, the growth at 100 µM in [2] was -32%.

With `COc1ccc(S(=O)(=O)n2ccc(-c3ccc4c(c3)CCC(C)(C)O4)n2)cc1`, the growth at 10 µM in test [3] came out at 51.6%.

With `CCc1cccc(C)c1NC(=O)c1sc2nc3c(cc2c1N)C(=O)CCC3`, the growth at 0.01 µM in test [4] is 96%. Besides, the growth at 0.1 µM in test [5] worked out at 96%. The growth at 0.1 µM in test [1] was found to be 91%. For the same molecule, in [6], the growth at 1 µM came out at 2%. Besides, the growth at 100 µM in [7] was -52%. In [8], this molecule came in with a concentration for 50% growth inhibition (GI50) of 0.319 µM, an LC50 of at least 100 µM and a TGI of at least 100 µM.

As to `Cc1cc(C)c(NC(=O)c2sc3nc4c(cc3c2N)CN(Cc2ccccc2)CC4)c(C)c1`, the growth at 0.1 µM in test [1] worked out at 97%. Moreover, the growth at 100 µM in test [2] was -9%.

Take `Nc1c(C(=O)Nc2ccccc2)sc2nc3c(cc12)CN(Cc1ccccc1)CC3`: the growth at 0.1 µM in test [1] came out at 93%. Moreover, the growth at 100 µM in [2] was -2%.

In the case of `CCc1ccccc1NC(=O)c1sc2nc3c(cc2c1N)C(=O)CCC3`, the growth at 0.01 µM in [4] is 101%. The values for the growth at 0.1 µM in test [5] and in [1] were 87% and 79%, respectively. In addition, the growth at 1 µM in test [6] is 6%. In addition, the results for the growth at 100 µM in test [7] and in test [2] were -5% and 11%, respectively. Also, the GI50 in test [8] was 0.304 µM. In addition, in test [8], the 50% lethal concentration (LC50) was over 100 µM. The TGI in [8] is 42 µM.

Turning to `Cc1ccc(NC(=O)c2sc3nc4c(cc3c2N)C(=O)CCC4)cc1C`, the growth at 0.01 µM in test [4] was found to be 99%. The growth at 0.1 µM in test [5] came out at 105%. The growth at 0.1 µM in test [1] came to 87%. In addition, the growth at 1 µM in test [6] came to 6%. The growth at 100 µM in test [7] is -33%. In addition, the growth at 100 µM in test [2] is 42%. In [8], this molecule yielded a GI50 of 0.36 µM, an LC50 of over 100 µM and a TGI of 1.72 µM.

Turning to `CN1CCc2nc3sc(C(N)=O)c(N)c3c(-c3cccs3)c2C1`, the figures for the growth at 0.01 µM in test [4] and in [9] were 110% and 100%, respectively. Further, the values for the growth at 0.1 µM in [5], in test [10] and in [1] were 104%, 92% and 103%, respectively. Further, the growth at 1 µM turned out to be 95% in test [6] and 91% in test [11]. Further, the growth at 10 µM in [3] stood at 17%. Also, the growth at 100 µM was -19% in [7], 5% in [12] and -8% in test [2]. Also, the GI50 in test [8] came to 2.5 µM; in test [13], 3.54 µM. The molecule further showed an LC50 in test [8] of over 100 µM. Besides, the figures for the TGI in test [8] and in [13] were 6.97 µM and over 100 µM, respectively. Moreover, in [13] (read-out: LC50 (the source's name)), the CC50 is over 100 µM.

As for `Cc1cccc(NC(=O)c2sc3nc4c(cc3c2N)C(=O)CCC4)c1`, in test [1], the growth at 0.1 µM worked out at 66%. Moreover, in test [2], the growth at 100 µM is -11%.
